Hits are enriched below; roughly 1.5% of the tested compounds scored in any of these assays.
APJ ag: agonists of human apelin receptor APJ, primary screen, CHO-K1 cells, PathHunter beta-arrestin, luminescence; P35414; 0% DMSO wells, 100% apelin; activation, % at 20 µM; actives 0.11% (n = 330,000);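 active = activation more than six SD over the plate average, tested at 20 µM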;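 note: 0% = DMSO alone and 100% = apelin-13 at 10 nM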
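Material: engineered CHO-K1 APJ arrestin reporter cells; amount: 1000 CHO-K1 reporter cells seeded per well; incubation: compound stimulation 90 min at 25 °C, detection 60 min; signal: luminescent beta-gal fragment complementation, chemiluminescent substrate; read-out basis: APJ agonist activity; controls: DMSO-only wells as negative, 10 nM Apelin-13 as positive control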
CXCR6 block: CXCR6 receptor inhibitors, primary screen, cell-based, beta-arrestin, luminescence, CHO-K1 PathHunter, 1536-well; C-X-C chemokine receptor type 6 (Homo sapiens), O00574; inhibition, % at 20 µM; actives 0.36% (n = 360,000); AID 602244, 2012; in the data active = inhibition above about 34%, passing the limit was not always enough;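 note: antagonist mode with CXCL16 agonist at 10 nM final; 0% = 10 nM CXCL16 with DMSO and 100% = unstimulated wells without agonist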
APJ antagonist: antagonists of human apelin receptor APJ, primary screen, CHO-K1 cells, beta-arrestin complementation, luminescence; inhibition, % at 20 µM; P35414; actives 0.32% (n = 330,000);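 active = inhibition above about 40% at 20 µM, limit read from the data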;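 note: cells challenged with 10 nM apelin-13 agonist together with compound; plate controls were apelin-13 plus DMSO wells for no effect and DMSO wells lacking apelin-13 for full effect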
CCR6 antagonist: CCR6 receptor antagonists, primary screen, cell-based, CHO-K1, luminescence, beta-arrestin, uHTS; inhibition, % at 20 µM; actives 0.49% (n = 340,000); CHO-K1 CCR6 PathHunter beta-arrestin, CCL20-stimulated; AID 493098, 2011; C-C chemokine receptor type 6 (Homo sapiens), P51684;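 active = compounds whose inhibition of the agonist-driven luminescence signal at 20 µM reaches about 50%, limit read from the data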;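 note: cells stimulated with CCL20 at 14 nM final; plate controls were DMSO with CCL20 for no effect and DMSO without agonist for full effect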
Target sequence (P51684 whole entry, looked up): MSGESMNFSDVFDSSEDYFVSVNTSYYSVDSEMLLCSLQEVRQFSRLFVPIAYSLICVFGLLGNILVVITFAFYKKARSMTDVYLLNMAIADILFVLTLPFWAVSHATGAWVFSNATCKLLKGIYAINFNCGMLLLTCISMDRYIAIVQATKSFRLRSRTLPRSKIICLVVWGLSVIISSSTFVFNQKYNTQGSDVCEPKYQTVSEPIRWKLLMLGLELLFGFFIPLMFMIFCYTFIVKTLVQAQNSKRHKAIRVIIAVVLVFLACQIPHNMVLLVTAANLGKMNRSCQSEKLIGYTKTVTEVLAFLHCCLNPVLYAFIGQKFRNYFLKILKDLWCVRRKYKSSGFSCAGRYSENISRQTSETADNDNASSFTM
EBI2 antag: EBI2 receptor antagonists, beta-arrestin recruitment, primary screen, cell-based, luminescence, 7a,25-OHC stimulation, uHTS | 7a,25-OHC stimulated | inhibition, % at 5 µM | actives 0.81% (n = 360,000) | AID 651636, 2012; in the data active = inhibition above about 38%;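 note: enzyme fragment complementation signal reports receptor beta-arrestin coupling in cells; 0% = agonist plus DMSO wells and 100% = wells without agonist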
CXCR6 antag conf: CXCR6 receptor antagonists, confirmation, cell-based, single concentration, beta-arrestin, luminescence. shares compounds with CXCR6 block. CHO-K1 CXCR6 PathHunter beta-arrestin. inhibition, % at 20 µM. actives 65% (n = 700);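 active = mean inhibition over four retests above 40%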;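 note: receptor stimulated with 10 nM CXCL16 agonist; beta-galactosidase fragment complementation upon beta-arrestin recruitment to receptor; plate controls were CXCL16 plus DMSO for no effect and DMSO without CXCL16 for full effect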
EBI2 antag conf: EBI2 antagonist hit retest, beta-arrestin, confirmation, cell-based, single concentration, luminescence, 7a,25-OHC stimulation | shares compounds with EBI2 antag | 7a,25-OHC antagonism | inhibition, % at 5 µM | actives 29% (n = 2,400) | AID 651997, 2013;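 active = inhibition of at least 50%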
EBI2 ag: EBI2 agonist activity of antagonist hits, confirmation, counter-screen for EBI2 antagonist project, cell-based, single concentration, agonist mode, luminescence; shares compounds with EBI2 antag; 2,400 tested, under 10 active; AID 652000, 2013; EBI2-expressing cells, 60 min; 0% vehicle, 100% 7α,25-dihydroxycholesterol control; activation, % at 5 µM;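 active = activation of at least 50%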
bGal cs: E. coli beta-galactosidase enzyme inhibition, confirmation, counter-screen for EBI2 antagonist project, biochemical, luminescence, single concentration; actives 1% (n = 2,400); purified beta-galactosidase, luminescent Galacton Star, 15 min; shares compounds with EBI2 antag; AID 652176, 2013; inhibition, % at 5 µM;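 active = replicate-average signal at least 3 plate SD below neutral wells, shown as high inhibition, flagging enzyme-inhibiting false positives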;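 note: 0% = DMSO wells with enzyme and 100% = wells lacking enzyme; higher means stronger loss of beta-gal luminescence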
Active calls of the source: *; · = not tested or not shown.

SMILES	APJ ag	CXCR6 block	APJ antagonist	CCR6 antagonist	EBI2 antag	EBI2 antag conf	EBI2 ag	bGal cs	others
CCN(CC)S(=O)(=O)c1cc(C(=O)N(C)CC(=O)Nc2ccc(Cl)cc2)ccc1Cl	0	-4	-9	10	-1	·	·	·
O=C(Nc1ccccc1)c1ccc(Nc2c([N+](=O)[O-])cc([N+](=O)[O-])c3ccccc23)cc1	-10	56*	75*	84*	49*	47	-1	23	CXCR6 antag conf=67*
Cc1cc(SCC(=O)N/N=C/c2ccc(O)c(O)c2O)c(C)cc1Br	5	-8	-30	13	-5	·	·	·
CC1(C(=O)Nc2ccc(Cl)c(Cl)c2)CCN1C(=O)CC(c1ccccc1)c1ccccc1 (stereo not given)	·	2	·	·	8	·	·	·
CCOC(=O)N1CC=C2C(C#N)=C(N)C(C#N)(C#N)[C@H](c3ccc(OCC)c(OCC)c3)[C@H]2C1	-3	6	22	17	20	·	·	·
Cn1nnc(NC(=S)NC(=O)c2ccc3ccccc3c2)n1	·	30	·	·	1	·	·	·
COc1ccc(OCCN2CCC(C(=O)NC(c3ccc(F)cc3)c3ccc4ccccc4n3)CC2)cc1 (stereo not given)	·	10	·	·	53*	36	0	4
Cc1ccc(CNC(=O)C2CCN(S(=O)(=O)c3ccc4c(c3)CC(C)N4C(=O)C3CC3)CC2)cc1 (stereo not given)	22	-7	-9	9	79*	45	1	3
O=S(=O)(c1ccc(NC(=S)N/N=C/c2ccc(O)c(O)c2)cc1)N1CCOCC1	-6	-5	-9	13	4	·	·	·
CCCS(=O)(=O)NC(=O)C1(C)CCN(C(=O)c2ccc(OC)cc2OC)C1 (stereo not given)	·	10	·	·	1	·	·	·
COc1ccc(C(=O)N2CCN(S(=O)(=O)c3ccc(Br)cc3)CC2)cc1	-3	-6	-8	9	52*	28	1	9
O=C1COc2ccc(C(=O)COC(=O)c3ccc([N+](=O)[O-])cc3Cl)cc2N1	17	-21	-129	-2	1	·	·	·
C[C@@H]1CC[C@H](Cc2ccc(-n3cccc3)cc2)N1C(=O)OC(C)(C)C	·	53*	·	·	11	·	·	·	CXCR6 antag conf=10
N#Cc1ccc(C(=O)N2CCN(S(=O)(=O)c3ccc(Br)s3)CC2)cc1	-3	-12	-5	1	66*	32	1	8
N#Cc1c(SCC(N)=O)nsc1SCc1ccccc1Cl	-4	83*	1	18	-8	·	·	·	CXCR6 antag conf=0
O=C(/C=C/c1cccc([N+](=O)[O-])c1)N1CCN(S(=O)(=O)c2cccs2)CC1	-1	1	-6	7	47*	41	0	7
CN(C)c1ccc(/C=N/NC(=S)NCc2ccccc2)cc1	8	0	4	11	49*	28	1	4
C(=C\c1ccccc1)/CN1CCN(C(c2cccc3ccccc23)c2nnnn2Cc2ccccc2)CC1 (stereo not given)	·	12	·	·	64*	31	1	7
COc1cc(/C=C/C(=O)c2ccc(C)c([N+](=O)[O-])c2)cc(OC)c1O	-6	43*	38	68*	25	·	·	·	CXCR6 antag conf=55*
Cc1cc(C)c(NC(=O)CN(C)C(=O)c2ccc(OCc3ccccc3)cc2)c(C)c1	-4	7	7	13	4	·	·	·
C/C=C/c1cccc(-c2nc(C(=O)NC3CCC3)cc3c2[C@@H](CCO)N(S(=O)C(C)(C)C)C3)c1 (stereo not given in full)	·	-8	·	·	0	·	·	·
O=c1cc2oc3cc(O)c(O)cc3c(-c3ccccc3O)c-2cc1O	·	28	·	30	1	·	·	·
CC(C)OCc1ccc(C(=O)N2CCN(S(=O)(=O)c3ccc(Br)s3)CC2)cc1	-2	-7	-3	0	34	·	·	·
CC1(C(=O)NCc2cccs2)CCN1C(=O)Cc1cccc2ccccc12 (stereo not given)	·	8	·	·	1	·	·	·
CCOC(=O)C1=C(CSc2nccn2C)NC(=O)NC1c1cc(C)ccc1C (stereo not given)	-4	7	-17	5	5	·	·	·
SMILES	APJ ag	CXCR6 block	APJ antagonist	CCR6 antagonist	EBI2 antag	EBI2 antag conf	EBI2 ag	bGal cs	others
Cc1ccc(/C=C/C(=O)NC(=S)N2CCN(C)CC2)cc1	-1	3	4	-1	55*	49	0	-14
CN1CCC2CC1c1cc(-c3ccc(C(F)(F)F)cc3)ccc12 (stereo not given)	·	-4	·	7	3	·	·	·
O=C(C1CCCCC1)N1CCCn2c1nc1ccccc12	-3	-23	4	-3	2	·	·	·
COC(=O)c1ccc(C(=O)OC)c(-n2c(=O)c3ccccc3c3ccccc3c2=O)c1	-3	40*	18	57*	6	·	·	·	CXCR6 antag conf=40
O=C(c1[nH]c(C(F)(F)F)nc1-c1ccccc1)N1CCC(Cc2ccccc2)CC1	·	0	·	·	-7	·	·	·
COC(=O)CSc1nnc([C@H](Cc2ccccc2)NC(=O)OC(C)(C)C)o1	0	-2	-15	-2	-1	·	·	·
NC(=S)N/N=C/c1ncc(C(F)(F)F)cc1Cl	-7	61*	58*	74*	4	·	·	·	CXCR6 antag conf=90*
O=C(CSc1nnc(Cn2c(=O)sc3ccccc32)n1-c1ccccc1)N1CCOCC1	-1	-2	-4	-3	4	·	·	·
COc1ccc(C(=O)N/N=C(\C)c2ccccn2)cc1OC	-21	51*	76*	75*	58*	84*	-1	0	CXCR6 antag conf=69*
O=C(NC(=S)Nc1ccc([N+](=O)[O-])cc1)c1ccco1	·	42*	·	·	9	·	·	·	CXCR6 antag conf=40
CC1=C(C)CC2C(C1)C(=O)c1ccc(Br)cc1S2(=O)=O (stereo not given)	-13	72*	8	84*	11	·	·	·	CXCR6 antag conf=41*
COC(=O)c1cc(=O)n(Cc2ccc3c(c2)OCO3)c(=Nc2ccc(F)cc2)s1	-5	7	4	11	66*	34	1	6
C=C1C(=O)C23C(O)C1CCC2C12CCCC(C)(COC(C)=O)C1C(O)C3(O)OC2 (stereo not given)	·	76*	·	103*	77*	·	·	·	CXCR6 antag conf=95*

Screening data deposited in PubChem BioAssay by Sanford-Burnham Center for Chemical Genomics.
